Results published in article PMC8811920 (ACS Omega, 2022).

Assays:
[1] = Total antioxidant capacity; conditions: sample 4 mg/mL in DMSO, ascorbic acid equivalents
How it was run: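 100 μL sample (4 mg/mL in DMSO) mixed with 900 μL phosphomolybdenum reagent (0.6 M H2SO4, 28 mM sodium phosphate, 4 mM ammonium molybdate). Heated 90 min at 95 °C, cooled to room temperature, and 200 μL read at 630 nm. Quantified against an ascorbic acid calibration curve as μg AAE/mg extract. Triplicate.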

Total reducing power = conditions: sample 4 mg/mL in DMSO, ascorbic acid equivalents
How it was run: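 200 μL sample (4 mg/mL in DMSO) mixed with 400 μL phosphate buffer (0.2 mol/L, pH 6.6) and 1% potassium ferricyanide; 20 min at 50 °C. Added 10% trichloroacetic acid and centrifuged 10 min at 3000 rpm. 200 μL of upper layer mixed with 0.1% FeCl3 and read at 630 nm. Expressed as μg ascorbic acid equivalent/mg extract from a calibration curve. Triplicate.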

[2] = DPPH radical scavenging assay; conditions: 10 μL sample + 190 μL DPPH, 30 min, 37 °C
How it was run: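 10 μL sample mixed with 190 μL DPPH solution in microplate and held 30 min at 37 °C. Absorbance read spectrophotometrically. % scavenging = (1 − Abs/Abc) × 100, where Abc is the reagent-only negative control; SC50 also described. Ascorbic acid as standard. Triplicate.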

α-amylase = assay: α-Amylase inhibition assay; format: biochemical; conditions: 10 μL sample, 4 mg/mL in DMSO
How it was run: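 Mix in pH 6.8 phosphate buffer: α-amylase (0.14 U/mL), 10 μL sample (4 mg/mL in DMSO) and starch (2 mg/mL); 30 min at 50 °C. Stopped with 1 M HCl, then iodine/KI reagent (5 mM each) added. Read at 540 nm. Acarbose positive control at 5−200 μg/mL. Sample-free well taken as 100% activity; blank lacked sample and enzyme.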

urease = assay: Urease inhibition assay; format: biochemical; conditions: 10 μL sample, 4 mg/mL in DMSO
How it was run: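 Mix: 25 μL urease, 50 μL phosphate buffer (3 mM, pH 4.5, containing 100 mM urea) and 10 μL sample (4 mg/mL in DMSO); 15 min at 30 °C. Ammonia detected by phenol–nitroprusside reagent plus alkaline hypochlorite, then 50 min at 30 °C. Read at 630 nm. Thiourea as control. % inhibition = (OD blank − OD sample)/OD blank × 100.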

lipase = assay: Lipase inhibition assay; format: biochemical; conditions: 50 μL sample, 4 mg/mL in DMSO
How it was run: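 Lipase dissolved at 10 mg/mL in ultrapure water, spun 5 min at 16,000 rpm; supernatant used. Assay buffer 100 mM Tris, pH 8.2. Mix: 350 μL buffer, 150 μL lipase, 50 μL sample (4 mg/mL in DMSO). Started with 450 μL substrate: 0.08% v/v olive oil in 5 mM sodium acetate pH 5.0 with 1% Triton X-100. Incubated 2 h at 37 °C, spun, read at 400 nm. Orlistat standard. % inhibition = (OD blank − OD sample)/OD blank × 100.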

S. aureus (ATCC # 6538) = assay: Antibacterial disc diffusion, S. aureus; format: cell-based, Staphylococcus aureus; conditions: isolated compounds; cefixime positive control
M. luteus = assay: Antibacterial assay of isolated compounds, M. luteus; format: cell-based; conditions: cefixime positive control
Salmonella typhi = assay: Antibacterial assay of isolated compounds, S. typhi; format: cell-based; conditions: cefixime positive control
E. aerogenes = assay: Antibacterial assay of isolated compounds, E. aerogenes; format: cell-based, Escherichia aerogenes; conditions: cefixime positive control
S. setubal = assay: Antibacterial assay of isolated compounds, S. setubal; format: cell-based; conditions: cefixime positive control

C=C(C)[C@@H]1CC[C@]2(C)CC[C@]3(C)[C@H](CC[C@@H]4[C@@]5(C)CC[C@H](O)C(C)(C)[C@@H]5CC[C@]43C)[C@@H]12 [compound 1, lup-20(29)-en-3β-ol]
TAC [1]: 55.5 ± 1.3 μgAAE/mg extract
TRP (Total reducing power): 96.9 ± 1.6 μgAAE/mg extract
TRP (Total reducing power; listed as lupeol): 96.9 μgAAE/mg extract
DPPH % (free-radical scavenging) [2]: 68.8 ± 1.1%
DPPH % (free-radical scavenging) ([2]; listed as lupeol): 68.8%
amylase inhibition (%) (α-amylase): 16.0 ± 0.4%
urease inhibition (%) (urease): 85.8 ± 0.9%
lipase inhibition (%) (lipase): 84.0 ± 0.8%
antibacterial ZOI, S. aureus (S. aureus (ATCC # 6538)): 14 ± 1.2 mm
antibacterial ZOI, M. luteus (M. luteus): 15 ± 1.1 mm
antibacterial ZOI, S. typhi (Salmonella typhi): 18 ± 1.3 mm
antibacterial ZOI, S. typhi (Salmonella typhi; listed as lupeol): 18 mm
antibacterial ZOI, E. aerogenes (E. aerogenes): 14 ± 1.1 mm
antibacterial ZOI, S. setubal (S. setubal): 12 ± 1.3 mm

O=C(O)c1cccc(O)c1 [compound 6, 3-hydroxybenzoic acid]
TAC [1]: 66.6 ± 1.5 μgAAE/mg extract
TRP (Total reducing power): 62.5 ± 1.3 μgAAE/mg extract
DPPH % (free-radical scavenging) [2]: 65.8 ± 1.6%
DPPH % (free-radical scavenging) ([2]; listed as 3-Hydroxybenzoic acid): 65.8%
amylase inhibition (%) (α-amylase): 31.5 ± 0.8%
urease inhibition (%) (urease): 59.8 ± 0.6%
lipase inhibition (%) (lipase): 51.9 ± 0.7%
antibacterial ZOI, S. aureus (S. aureus (ATCC # 6538)): 15 ± 1.6 mm
antibacterial ZOI, M. luteus (M. luteus): 15 ± 1.2 mm
antibacterial ZOI, S. typhi (Salmonella typhi): 16 ± 1.5 mm
antibacterial ZOI, E. aerogenes (E. aerogenes): 15 ± 1.4 mm
antibacterial ZOI, S. setubal (S. setubal): 14 ± 1.7 mm

O=C(O)c1ccccc1 [compound 4, benzoic acid]
TAC [1]: 60.6 ± 1.8 μgAAE/mg extract
TRP (Total reducing power): 59.5 ± 1.5 μgAAE/mg extract
DPPH % (free-radical scavenging) [2]: 50.8 ± 1.6%
amylase inhibition (%) (α-amylase): 36.5 ± 0.9%
urease inhibition (%) (urease): 65.8 ± 0.6%
lipase inhibition (%) (lipase): 58.9 ± 0.7%
antibacterial ZOI, S. aureus (S. aureus (ATCC # 6538)): 12 ± 1.6 mm
antibacterial ZOI, M. luteus (M. luteus): 13 ± 1.2 mm
antibacterial ZOI, S. typhi (Salmonella typhi): 15 ± 1.5 mm
antibacterial ZOI, S. typhi (Salmonella typhi; listed as benzoic acid): 15 mm
antibacterial ZOI, E. aerogenes (E. aerogenes): 12 ± 1.4 mm
antibacterial ZOI, S. setubal (S. setubal): 15 ± 1.7 mm

COC(=O)c1ccccc1 [compound 3, methyl benzoate]
TAC [1]: 82.5 ± 1.3 μgAAE/mg extract
TAC ([1]; listed as methyl benzoate): 82.5 μgAAE/mg extract
TRP (Total reducing power): 45.2 ± 1.6 μgAAE/mg extract
DPPH % (free-radical scavenging) [2]: 49.4 ± 1.9%
amylase inhibition (%) (α-amylase): 26.2 ± 0.5%
urease inhibition (%) (urease): 55.1 ± 1.2%
lipase inhibition (%) (lipase): 50.3 ± 0.5%
antibacterial ZOI, S. aureus (S. aureus (ATCC # 6538)): 7 ± 0.8 mm
antibacterial ZOI, M. luteus (M. luteus): 14 ± 1.1 mm
antibacterial ZOI, S. typhi (Salmonella typhi): 10 ± 1.1 mm
antibacterial ZOI, E. aerogenes (E. aerogenes): 15 ± 1.1 mm
antibacterial ZOI, S. setubal (S. setubal): 13 ± 1.1 mm

CCCCCCCCCCCCCCCCCCCCCCCCCCCCCCO [compound 2, 1-triacontanol]
TAC [1]: 89.5 ± 1.6 μgAAE/mg extract
TAC ([1]; listed as 1-triacontanol): 89.5 μgAAE/mg extract
TRP (Total reducing power): 55.2 ± 1.8 μgAAE/mg extract
DPPH % (free-radical scavenging) [2]: 59.4 ± 2.1%
amylase inhibition (%) (α-amylase): 29.9 ± 1.4%
urease inhibition (%) (urease): 82.5 ± 0.8%
lipase inhibition (%) (lipase): 50.8 ± 0.9%
antibacterial ZOI, S. aureus (S. aureus (ATCC # 6538)): 9 ± 1.3 mm
antibacterial ZOI, M. luteus (M. luteus): 10 ± 0.9 mm
antibacterial ZOI, S. typhi (Salmonella typhi): 10 ± 1.3 mm
antibacterial ZOI, E. aerogenes (E. aerogenes): 15 ± 1.4 mm
antibacterial ZOI, E. aerogenes (E. aerogenes; listed as 1-triacontanol): 15 mm
antibacterial ZOI, S. setubal (S. setubal): 15 ± 1.2 mm
antibacterial ZOI, S. setubal (S. setubal; listed as 1-triacontanol): 15 mm

C[C@H]1[C@H](C)CC[C@]2(C(=O)O)CC[C@]3(C)C(=CC[C@@H]4[C@@]5(C)CC[C@H](O)C(C)(C)[C@@H]5CC[C@]43C)[C@H]12 [compound 5, 3β-hydroxy-urs-12-en-28-oic acid]
TAC [1]: 70.4 ± 1.8 μgAAE/mg extract
TRP (Total reducing power): 76.2 ± 1.5 μgAAE/mg extract
DPPH % (free-radical scavenging) [2]: 58.6 ± 1.7%
amylase inhibition (%) (α-amylase): 48.9 ± 0.6%
urease inhibition (%) (urease): 78.8 ± 0.5%
lipase inhibition (%) (lipase): 76.6 ± 0.8%
antibacterial ZOI, S. aureus (S. aureus (ATCC # 6538)): 13 ± 1.3 mm
antibacterial ZOI, M. luteus (M. luteus): 14 ± 1.4 mm
antibacterial ZOI, S. typhi (Salmonella typhi): 16 ± 1.8 mm
antibacterial ZOI, S. typhi (Salmonella typhi; listed as ursolic acid): 16 mm
antibacterial ZOI, E. aerogenes (E. aerogenes): 12 ± 1.3 mm
antibacterial ZOI, S. setubal (S. setubal): 13 ± 1.2 mm
